Results on 167 variants are retold here after the RNAGym collection of RNA variant scans (doi:10.1126/science.aae0568).

Fewer inactive variants are shown than the library holds.

B1: tRNA (parent)
chain: GUUCCGUUGGCGUAAUGGUAACGCGUCUCCCUCCUAAGGAGAAGACUGCGGGUUCGAGUCCCGUACGGAACG

The variants in the series derive from B1. Nature of the series: yeast fitness relative to wild type (ratio to wild type); higher = fitter; tRNA-Arg(CCU), competitive growth, 37 C, YPD. In a few lines: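 A pool of Saccharomyces cerevisiae strains, each with a tRNA-Arg(CCU) gene variant at the native genomic locus, was competed in YPD at 37°C for 24 hours across six parallel replicates. The variants had been chemically synthesised at a 3% per-site mutation rate over 69 sites, and gene amplicons before and after competition were read by 100-nucleotide paired-end sequencing. Darwinian fitness relative to wild type rested on changes in genotype frequencies. Genotypes required ≥ 100 starting reads, and estimates < 0.5 were set to 0.5.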
For U32A U53A, the yeast fitness was at most 0.5. The value for U32C A37U G48A G63C was at most 0.5; that for U32C A40U C60U G67C A70G was at most 0.5; that for C31U U47C was 0.934. Then C31U U53C C62G, with 0.625. With U32C C33G A37G G52A C55U A65U, the yeast fitness is 0.555. The value for C31U U54G C55U was 0.566; that for U32C A43U was 0.921.

Take U32C A43G: the yeast fitness is 0.998. Then C31U U35C A40G, with at most 0.5. The value for C31U G63A was 1.14; that for U32A A37G G48A C60G G68A was at most 0.5; that for U32A C33U A40C was 0.661. The value for U32C C34A C62A was 0.591; that for U32A A42U U54C was at most 0.5; that for U32A U64A A65U was 0.961. Turning to U32A U54C C55U, the yeast fitness is at most 0.5. On to U32C A40G A70C, for which the yeast fitness came out at 0.634.

With U32A G56C A69U, the yeast fitness came to 0.53. Then C31U U35C, with 0.851; and C31U G58A A65G, with 0.73; and C31U G58A C66U, with 0.73. Then U32C A43G A70G, with 0.708; and U32C A42U U64A A65G, with at most 0.5. For U32A U35G A36U G38A U47C, the yeast fitness was at most 0.5. Then U32A A40C A69C, with 0.562; and C31U U64G, with 0.775. With C31U U64C, the yeast fitness was 0.817.

Consider U32A G58A A70C, for which the yeast fitness was determined as 0.513. In the case of C31U G68U A69U, the yeast fitness was 0.615. Then U32A C46A G58A, with at most 0.5; and U32A G56C, with 0.594. Turning to U32A C60A, the yeast fitness was at most 0.5. The value for U32C C34A was 0.729; that for U32A A36G was 0.814; that for U32C A40U C46A A65U was 0.589. The value for U32C A65U was 0.957; that for U32C A65C was 1.03; that for U32C A65G was 0.936. With U32C C34A A40C U54C C66U, the yeast fitness was 0.534. Then U32A C66U, with 0.834; and U32C A36U G38A G50A G67A, with at most 0.5; and U32A G50A, with 0.783. With U32A C33A A43U C62U, the yeast fitness is at most 0.5. The value for U32C A40C G51A C61U A69C was at most 0.5; that for U32C C34G A42C was at most 0.5. Then U32C C34G A42U, with at most 0.5. The value for U32A A36C C60G was at most 0.5; that for U32A G50A A69U was 0.527; that for C31U U32A U35C was 0.593. On to U32C A37U G44A A70G, for which the yeast fitness is at most 0.5. Consider C31U U35C U47A, for which the yeast fitness is at most 0.5. On to U32C A69G, for which the yeast fitness turned out to be 0.882.

As for U32C A69U, the yeast fitness is 0.926. Then U32C A42U G44C U54A, with at most 0.5; and U32A A37U A45C, with at most 0.5. Then U32A C46A A57G, with 0.614; and U32A G48A, with 0.673. The value for U32C A57C was 0.659. In the case of U32C A57U, the yeast fitness came to 0.813. Then U32C C33U A42U, with 0.66; and U32A G39A U54A C66A, with at most 0.5; and U32A C34A A65C, with 0.523. Then U32A C61U, with 0.855; and U32A C61G, with 0.526; and U32C A42U G58C, with 0.623. In the case of U32C A40G, the yeast fitness came to 0.66. In the case of U32C A40U A70U, the yeast fitness turned out to be 0.784. Then U32A C34G, with at most 0.5. The value for U32C A57U A70C was at most 0.5. Then U32C A45U C49G C55G G67C, with at most 0.5. For U32C C34G G41C, the yeast fitness is at most 0.5.

Consider U32A C33A C46G, for which the yeast fitness was at most 0.5. The value for C31U U35A A37G A40C U47C U64G was 0.512; that for C31U U47A C61U A70C was at most 0.5.

In the case of U32C A40C G48C, the yeast fitness was at most 0.5. For U32A C49A, the yeast fitness is 0.582. The value for U32A C49U was 0.78.

For the variant U32A C33G C66U A69U, the yeast fitness was at most 0.5.

On to U32A G38C, for which the yeast fitness worked out at 0.652.

For U32A C62A, the yeast fitness is 0.549.

Take U32A C62U: the yeast fitness is 0.645. The value for C31U U32G C33G was 0.591; that for U32A G56A A69U was 0.554. Then U32A G58C G63C, with at most 0.5; and U32C A42C G44C A69C, with at most 0.5; and U32A A36G G39C C62U, with at most 0.5.

With U32C A43U A70U, the yeast fitness was found to be 0.735. Then U32A C33G C46U, with at most 0.5; and U32A A36G G39C G50A U64C, with at most 0.5; and U32A U35A, with 0.619. Turning to U32A G67C, the yeast fitness was 0.732.

With U32A A43U, the yeast fitness amounted to 0.879.

U32A A43G: the yeast fitness came out at 0.666. Take C31U U32C C34U A57C: the yeast fitness is at most 0.5. With U32A U35A A42U, the yeast fitness is at most 0.5. Consider C31U U54G, for which the yeast fitness stood at 0.535.

For U32C A37U G48A, the yeast fitness came out at 0.537. The value for U32A A43G U53A was at most 0.5.

As to C31U G63A A69C, the yeast fitness was 0.748.

As for U32C A43C C55A A57C, the yeast fitness is at most 0.5. Regarding C31U G67A, the yeast fitness amounted to 0.97. The value for C31U G67U was 0.952. Take U32A A42C A57G A70C: the yeast fitness was at most 0.5. Then U32C A40U U59C, with 0.718. The value for U32A A70G was 0.841. For the variant U32A G39A, the yeast fitness was 0.792. The value for U32A U53C A69C was at most 0.5. Then U32A C34U C55G C62U G68C, with at most 0.5; and C31U G68U, with 0.846. Consider C31U U47G G67C, for which the yeast fitness is at most 0.5. For C31U U32A C61U, the yeast fitness worked out at 0.627. Then C31U U32G, with 0.662. C31U U32A: the yeast fitness was 0.661.

U32C A37C C49G A57G: the yeast fitness is at most 0.5. Regarding U32A C61G G68C, the yeast fitness worked out at 0.601. In the case of U32A C34G G68A A69U A70U, the yeast fitness is at most 0.5. Then U32A G58A, with 0.781; and U32C A42C G44A U53A, with at most 0.5.

For the variant U32A G41A C61A, the yeast fitness was at most 0.5. With U32A C46A U53A, the yeast fitness was at most 0.5. Then U32A A65G, with 0.719.

For the variant U32C A65U G68U, the yeast fitness turned out to be 0.622. Then U32C C34A A37U C46U, with at most 0.5; and U32A A42G, with 0.655.

On to U32C A37G, for which the yeast fitness worked out at 0.819. Then C31U U32C G41C G68U, with at most 0.5; and U32A C46A A65G C66A G68C, with at most 0.5. The value for U32A U47C was 0.826; that for C31U U59A G63A was 0.683. Then U32A C46U, with 0.623; and U32A C46A, with 0.683; and U32A A43G U53A G68A, with at most 0.5. On to U32A G39A C49G, for which the yeast fitness was at most 0.5.

As for U32A G52A, the yeast fitness was at most 0.5. Then U32C A40G G48C A69U A70U, with at most 0.5. With U32A A37C C55G, the yeast fitness was determined as 0.503. Then U32A A43C C49A, with 0.542. The value for U32A A45C G48A was 0.509; that for U32C A36C G52C C66U was at most 0.5.

Regarding C31U U59A C60G, the yeast fitness came to 0.516. Then U32C A42G, with 0.861; and U32C A42C, with 0.866. Take U32A G41C C49G C55U: the yeast fitness is at most 0.5. Then U32A A40G G50A C61G, with 0.787; and U32A U59C A69C, with at most 0.5; and U32C A43G G52A C61G, with 0.532. Then U32A U59G, with 0.831; and C31U U32A U35C A65G, with at most 0.5. The value for U32C A42C G44C G52C was 0.548. U32A G38A A57U: the yeast fitness was determined as 0.557. Then U32A C33A A43U C55U, with at most 0.5. Regarding C31U G58A U59A, the yeast fitness was determined as 0.672. Then U32A C55A, with 0.572; and U32C A70G, with 0.942; and C31U U47G G58C C62U, with 0.552. Then U32A A42U C61G C62U, with 0.661. Then U32C A45G, with 0.91; and U32C A45U, with 0.942; and U32C A45C, with 0.864.

Regarding U32A C61G A70U, the yeast fitness was at most 0.5.

For U32C A37U G56C A57U, the yeast fitness was at most 0.5. U32A C49G C55U: the yeast fitness was at most 0.5.

Regarding U32C A42U C62G, the yeast fitness amounted to 0.578. The value for U32A A45U U54G was at most 0.5; that for U32A C49A U53C C66G was at most 0.5; that for U32C C33U A70G was 0.681.
